Columns and labels:
[1] = system: SK-MEL-2; test: Growth inhibition in SK-MEL-2 cells; assay type: functional; conditions: Homo sapiens
[2] = system: OVCAR-8; test: Growth inhibition in OVCAR8 cells; assay type: functional; conditions: Homo sapiens
[3] = system: SK-OV-3; test: Growth inhibition in SKOV3 cells; assay type: functional; conditions: Homo sapiens
[4] = Growth inhibition in HCC15 cells; assay type: functional; conditions: Homo sapiens
[5] = system: EKVX; test: Growth inhibition in EKVX cells; assay type: functional; conditions: Homo sapiens
[6] = system: T47D; test: Growth inhibition in T47D cells; assay type: functional; conditions: Homo sapiens
[7] = system: K562; test: Growth inhibition in K562 cells; assay type: functional; conditions: Homo sapiens
[8] = system: CAKI-1; test: Growth inhibition in CAK1-1 cells; assay type: functional; conditions: Homo sapiens
[9] = system: IGROV-1; test: Growth inhibition in IGROV1 cells; assay type: functional; conditions: Homo sapiens
[10] = system: U-251; test: Growth inhibition in U251cells; assay type: functional; conditions: Homo sapiens
[11] = system: OVCAR-5; test: Growth inhibition in OVCAR5 cells; assay type: functional; conditions: Homo sapiens
[12] = system: M14; test: Growth inhibition in M14 cells; assay type: functional; conditions: Homo sapiens
[13] = system: KM12; test: Growth inhibition in KM12 cells; assay type: functional; conditions: Homo sapiens
[14] = system: NCI-H23; test: Growth inhibition in NCI-H23 cells; assay type: functional; conditions: Homo sapiens
[15] = system: LOX IMVI; test: Growth inhibition in LOX IMVI cells; assay type: functional; conditions: Homo sapiens
[16] = system: HeLa; test: Cytotoxicity against HeLa cell line; assay type: cell-based; conditions: Homo sapiens
How it was run: (§1)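 Log-phase cells were diluted to 20 000–30 000 cells/mL, seeded, and left to attach overnight. They were then exposed to compounds at 10^–5–10^–12 M for 72 h at 37 °C in 5% CO2. Viable cells were measured by MTT, with absorbance read at 595 nm. Each compound ran in triplicate in at least three independent assays. IC50 came from nonlinear regression, and average values were reported.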

[17] = system: CCRF-CEM; test: Growth inhibition in CCRF-CEM cells; assay type: functional; conditions: Homo sapiens
[18] = system: NCI/ADR-RES; test: Growth inhibition in NCI/ADR-RES cells; assay type: functional; conditions: Homo sapiens
[19] = system: SK-MEL-5; test: Growth inhibition in SK-MEL-5 cells; assay type: functional; conditions: Homo sapiens
[20] = system: A549; test: Growth inhibition in A549 cells; assay type: functional; conditions: Homo sapiens
[21] = system: HOP-62; test: Growth inhibition in HOP62 cells; assay type: functional; conditions: Homo sapiens
[22] = system: COLO 205; test: Growth inhibition in COLO205 cells; assay type: functional; conditions: Homo sapiens
[23] = system: HT-29; test: Growth inhibition in HT29 cells; assay type: functional; conditions: Homo sapiens
[24] = system: SNB-75; test: Growth inhibition in SNB75 cells; assay type: functional; conditions: Homo sapiens
[25] = system: NCI-H460; test: Growth inhibition in NCI-H460 cells; assay type: functional; conditions: Homo sapiens
[26] = biological target: Tubulin; test: Inhibition of tubulin polymerization; assay type: protein-complex assay, Homo sapiens
How it was run: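 Kit-based assay run per the manufacturer's instructions. Tubulin (>99% pure, 3 mg/mL) in G-PEM buffer, in a prewarmed plate with compound at 0.03–30 μM. OD340 nm read every 60 s at 37 °C for 1 h.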

[27] = system: OVCAR-3; test: Growth inhibition in OVCAR-3 cells; assay type: functional; conditions: Homo sapiens
[28] = system: SW-620; test: Growth inhibition in SW620 cells; assay type: functional; conditions: Homo sapiens
[29] = system: NCI-H522; test: Growth inhibition in NCI-H522 cells; assay type: functional; conditions: Homo sapiens
[30] = Cytotoxicity against P-glycoprotein-overexpressing KB-V1 cell line; assay type: cell-based; conditions: Homo sapiens; how it was run: as §1
[31] = system: HL-60; test: Growth inhibition in HL60 cells; assay type: functional; conditions: Homo sapiens
[32] = system: ACHN; test: Growth inhibition in ACHN cells; assay type: functional; conditions: Homo sapiens
[33] = system: UO-31; test: Growth inhibition in UO31 cells; assay type: functional; conditions: Homo sapiens
[34] = system: SN12C; test: Growth inhibition in SN12C cells; assay type: functional; conditions: Homo sapiens
[35] = system: NCI-H226; test: Growth inhibition in NCI-H226 cells; assay type: functional; conditions: Homo sapiens
[36] = system: NCI-H322M; test: Growth inhibition in NCI-H322M cells; assay type: functional; conditions: Homo sapiens
[37] = Growth inhibition in HCC116 cells; assay type: functional; conditions: Homo sapiens
[38] = system: BT-549; test: Growth inhibition in BT549 cells; assay type: functional; conditions: Homo sapiens
[39] = system: SNB-19; test: Growth inhibition in SNB19 cells; assay type: functional; conditions: Homo sapiens
[40] = system: SK-MEL-28; test: Growth inhibition in SK-MEL-28 cells; assay type: functional; conditions: Homo sapiens
[41] = system: MDA-MB-435; test: Growth inhibition in MDA-MB-435 cells; assay type: functional; conditions: Homo sapiens
[42] = system: MCF7; test: Growth inhibition in MCF7 cells; assay type: functional; conditions: Homo sapiens
[43] = system: OVCAR-4; test: Growth inhibition in OVCAR4 cells; assay type: functional; conditions: Homo sapiens
[44] = system: SF-539; test: Growth inhibition in SF539 cells; assay type: functional; conditions: Homo sapiens
[45] = system: DU-145; test: Growth inhibition in DU145 cells; assay type: functional; conditions: Homo sapiens
[46] = system: UACC-257; test: Growth inhibition in UACC257 cells; assay type: functional; conditions: Homo sapiens
[47] = system: 786-0; test: Growth inhibition in 786-0 cells; assay type: functional; conditions: Homo sapiens
[48] = Cytotoxicity against KB-3-1 cell line; assay type: cell-based; conditions: Homo sapiens; how it was run: as §1
[49] = system: PC-3; test: Growth inhibition in PC3 cells; assay type: functional; conditions: Homo sapiens
[50] = system: HCC 2998; test: Growth inhibition in HCC2998 cells; assay type: functional; conditions: Homo sapiens
[51] = system: HCT-116; test: Cytotoxicity against HCT116 cell line; assay type: cell-based; conditions: Homo sapiens; how it was run: as §1
[52] = system: RXF 393; test: Growth inhibition in RXF393 cells; assay type: functional; conditions: Homo sapiens
[53] = system: A498; test: Growth inhibition in A498 cells; assay type: functional; conditions: Homo sapiens
[54] = system: HOP-92; test: Growth inhibition in HOP92 cells; assay type: functional; conditions: Homo sapiens
[55] = system: UACC-62; test: Growth inhibition in UACC62 cells; assay type: functional; conditions: Homo sapiens
[56] = system: SF-268; test: Growth inhibition in SF268 cells; assay type: functional; conditions: Homo sapiens
[57] = system: TK-10; test: Growth inhibition in TK10 cells; assay type: functional; conditions: Homo sapiens
[58] = system: ZR-75-1; test: Cytotoxicity against ZR-75-1 cell line; assay type: cell-based; conditions: Homo sapiens; how it was run: as §1
[59] = system: SF-295; test: Growth inhibition in SF295 cells; assay type: functional; conditions: Homo sapiens
[60] = Growth inhibition in HS 578T cells; assay type: functional; conditions: Homo sapiens
[61] = Growth inhibition in MDA-MB-231/ATCC cells; assay type: functional; conditions: Homo sapiens

COc1cc(-c2nncn2-c2ccc3c(ccn3C)c2)cc(OC)c1OC
GI50 [1]: 166 nM | GI50 [2]: 42.7 nM | GI50 [3]: 31.6 nM | GI50 [4]: 35.5 nM | GI50 [5]: < 10 nM | GI50 [6]: 44.7 nM | GI50 [7]: 14.8 nM | GI50 [8]: < 10 nM | GI50 [9]: 35.5 nM | GI50 [10]: 33.1 nM | GI50 [11]: 47.9 nM | GI50 [12]: 18.6 nM | GI50 [13]: < 10 nM | GI50 [14]: 45.7 nM | GI50 [15]: 56.2 nM | IC50 [16]: 8.73 nM | GI50 [17]: 32.4 nM | GI50 [18]: 20.9 nM | GI50 [19]: 14.1 nM | GI50 [20]: 37.1 nM | GI50 [21]: 18.6 nM | GI50 [22]: 28.8 nM | GI50 [23]: 22.9 nM | GI50 [24]: 12.9 nM | GI50 [25]: 33.1 nM | IC50 [26]: 3000 nM | GI50 [27]: < 10 nM | GI50 [28]: 33.9 nM | GI50 [29]: < 10 nM | IC50 [30]: 20.8 nM | GI50 [31]: 41.7 nM | GI50 [32]: 34.7 nM | GI50 [33]: 32.4 nM | GI50 [34]: 63.1 nM | GI50 [35]: 85100 nM | GI50 [36]: < 10 nM | GI50 [37]: 30.9 nM | GI50 [38]: 37.1 nM | GI50 [39]: 44.7 nM | GI50 [40]: < 10 nM | GI50 [41]: < 10 nM | GI50 [42]: 43.6 nM | GI50 [43]: 1050 nM | GI50 [44]: < 10 nM | GI50 [45]: < 10 nM | GI50 [46]: 245 nM | GI50 [47]: 32.4 nM | IC50 [48]: 9.9 nM | GI50 [49]: 19.5 nM | GI50 [50]: 24 nM | IC50 [51]: 7.39 nM | GI50 [52]: < 10 nM | GI50 [53]: 15.8 nM | GI50 [54]: 83.2 nM | GI50 [55]: < 10 nM | GI50 [56]: < 10 nM | GI50 [57]: < 10 nM | IC50 [58]: 23.8 nM | GI50 [59]: < 10 nM | GI50 [60]: 16.2 nM | GI50 [61]: 30.9 nM

Source: ChEMBL document CHEMBL1141374 (J Med Chem, 2007)
